Measurements from different studies.
Lines come from different studies, so protocols differ.
Target: Calcium/calmodulin-dependent protein kinase type IV (CAMK4, Homo sapiens, UniProt Q16566)
Residues used in one study (Q16566 1-473): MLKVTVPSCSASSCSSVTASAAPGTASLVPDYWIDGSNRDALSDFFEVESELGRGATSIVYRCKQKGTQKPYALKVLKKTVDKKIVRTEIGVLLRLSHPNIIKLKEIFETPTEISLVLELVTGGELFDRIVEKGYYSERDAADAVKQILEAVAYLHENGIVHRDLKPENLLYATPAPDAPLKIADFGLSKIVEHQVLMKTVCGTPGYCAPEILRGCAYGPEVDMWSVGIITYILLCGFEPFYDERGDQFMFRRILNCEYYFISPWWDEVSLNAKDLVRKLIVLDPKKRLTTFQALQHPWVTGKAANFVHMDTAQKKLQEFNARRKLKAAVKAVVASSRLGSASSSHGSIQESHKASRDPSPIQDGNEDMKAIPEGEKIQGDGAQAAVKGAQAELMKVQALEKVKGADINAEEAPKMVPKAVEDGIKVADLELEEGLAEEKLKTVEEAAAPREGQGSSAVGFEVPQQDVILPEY

Compound	test	conditions	endpoint	value
CCCOc1ccc(OC)c(F)c1C(=O)c1ccc(C(=O)N[C@@H]2CNC[C@H]2NC(=O)c2ccc3[nH]ncc3c2)cc1	enzyme activity, inhibitor	10 µM	remaining activity	95%
CNc1cccc2cc(C(=O)Nc3ccc(C(=O)O)cc3)c(=O)[nH]c12	enzyme activity, inhibitor	10 µM	inhibition	11%
CNC(=O)c1cc(Oc2ccc(NC(=O)Nc3ccc(Cl)c(C(F)(F)F)c3)cc2)ccn1	enzyme activity, inhibitor	10 µM	inhibition	10%
NS(=O)(=O)c1cc(NC(=O)Cc2ccccc2)ccc1Oc1cccc(Cl)c1	cell-free assay, competition with immobilised ligand	1 µM	remaining binding	100%
CC1(C)NC(=O)c2[nH]c3c(Cl)c(Cl)ccc3c2C1C#N (stereo not drawn)	thermal stability, DSF	10 µM	ΔTm	-0.1 °C
CCC(=O)N[C@@H]1CC[C@H](C(=O)N(C)c2ccc(-c3nc4ccccc4o3)cc2)C1	cell-free assay, competition with immobilised ligand	1 µM	remaining binding	100%
Cn1c2c(c3ccc(Cl)c(Cl)c31)C(C#N)C1(CCN(C(=O)OC(C)(C)C)CC1)NC2=O (racemic)	thermal stability, DSF	10 µM	ΔTm	-0.3 °C
O=C1NC(=O)c2cc(Nc3ccc(F)cc3)c(Nc3ccc(F)cc3)cc21	cell-free assay	0.5 µM	remaining signal	98.7%
COc1cccc(CNC(=O)c2nc3scc(COCc4ccc(C(=O)O)cc4)c3c(=O)[nH]2)c1	cell-free assay, competition with immobilised ligand	1 µM	remaining binding	100%
Cc1cnc(NC2CCOCC2)nc1-n1cnc(C(=O)NC(CN)c2cc(F)cc(Cl)c2)c1 (stereo not drawn)	enzyme activity, inhibitor, radiometric	1 µM	remaining activity	49%
CCN1CCC2(CC1)NC(=O)c1c(c3ccc(Cl)c(Cl)c3n1C)C2C#N (racemic)	thermal stability, DSF	10 µM	ΔTm	0.1 °C
Cc1ncc([N+](=O)[O-])n1C(=NO)c1ccccc1C(F)(F)F	enzyme activity, inhibitor	10 µM	inhibition	27.6%
Nc1ncnc2occ(-c3ccc(NC(=O)Nc4cc(C(F)(F)F)ccc4F)cc3)c12	cell-free assay, inhibitor	20 µM	remaining signal	1.5%
O=C(NS(=O)(=O)c1ccc(NCC2CCOCC2)c([N+](=O)[O-])c1)c1ccc(N2CCN(Cc3ccc(C(F)(F)F)cc3-c3ccc(Cl)cc3)CC2)cc1Oc1cnc2[nH]ccc2c1	cell-free assay, competition with immobilised ligand	1 µM	remaining binding	100%
Clc1ccc(Nc2nnc(Cc3ccncc3)c3ccccc23)cc1	cell-free assay	0.5 µM	remaining signal	93.4%
CC1=C(C#N)C(c2ccc3c(c2)c(NC(=O)c2ccccc2C)nn3C)C(C#N)=C(C)N1	cell-free assay, competition with immobilised ligand	1 µM	remaining binding	70%
O=C1Nc2ccc(Cl)cc2C1=Cc1cc(Cl)c(O)c(Cl)c1	cell-free assay	0.5 µM	remaining signal	96.8%
COc1cc(Cl)c(C(=O)N[C@@H](CN[C@H]2CC[C@@H](N)CC2)Cc2ccc(C#N)cc2)cc1-c1ccc(CN[C@H](C)c2ccc(C)cc2)o1	enzyme activity, inhibitor	1 µM	remaining activity	92%
